Source: ChEMBL document CHEMBL1154962, “Novel 6-N-arylcarboxamidopyrazolo[4,3-d]pyrimidin-7-one derivatives as potential anti-cancer agents” (2010)

Assays:
Format in all cases: functional
DU-145 [1] = test: Cytotoxicity against human DU145 cells at 100 uM after 2 days by sulforhodamine B assay; conditions: DU-145, 48 h
Outline: (§1)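 Five human cancer lines (HT-29, DU-145, A-549, SK-MEL-2, SK-OV-3) seeded at 3–7 × 10³ cells/well; compounds at 100 µM added in duplicate; 37 °C, 5% CO₂, two days. Fixed with formalin, SRB stained, washed with 1% acetic acid, dye solubilized in 10 mM unbuffered Tris base; OD at 520 nm. Read-out is % inhibition.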

SK-MEL-2 = test: Cytotoxicity against human SK-MEL-2 cells at 100 uM after 2 days by sulforhodamine B assay; conditions: SK-MEL-2, 48 h; outline: as §1
SK-OV-3 = test: Cytotoxicity against human SKOV3 cells at 100 uM after 2 days by sulforhodamine B assay; conditions: SK-OV-3, 48 h; outline: as §1
HT-29 [2] = test: Cytotoxicity against human HT-29 cells at 100 uM after 2 days by sulforhodamine B assay; conditions: HT-29, 48 h; outline: as §1
A549 = test: Cytotoxicity against human A549 cells at 100 uM after 2 days by sulforhodamine B assay; conditions: A549, 48 h; outline: as §1
HT-29 [3] = test: Growth inhibition of human HT-29 cells after 2 days by MTT assay; conditions: HT-29, 48 h
Outline: (§2)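 HT-29 and DU-145 cells seeded at 5 × 10⁴ cells/mL; serial concentrations added in duplicate; 37 °C, 5% CO₂, two days. MTT dye (Cell Titer96) for up to 4 h at 37 °C, then solubilization/stop mix overnight at room temperature; OD at 570 nm. GI₅₀ = concentration giving 50% growth inhibition; mean ± SEM of three or more experiments; doxorubicin as internal standard.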

DU-145 [4] = test: Growth inhibition of human DU145 cells after 2 days by MTT assay; conditions: DU-145, 48 h; outline: as §2

Compound	inhibition at 100 µM (DU-145 [1]) [%]	inhibition at 100 µM (SK-MEL-2) [%]	inhibition at 100 µM (SK-OV-3) [%]	inhibition at 100 µM (HT-29 [2]) [%]	inhibition at 100 µM (A549) [%]	GI50 (HT-29 [3]) [µM]	GI50 (DU-145 [4]) [µM]
CC(C)Cc1n[nH]c2c(=O)n(NC(=O)c3ccncc3)c(-c3cccc([N+](=O)[O-])c3)nc12	55.3	38.7	35.8				
CCCc1n[nH]c2c(=O)n(NC(=O)c3ccncc3)c(-c3cccc(OC)c3)nc12	4.04	11.4	4.04	0.07	11.2		
COc1cccc(-c2nc3c(-c4ccc(C5CCNCC5)cc4)n[nH]c3c(=O)n2NC(=O)c2ccncc2)c1	37	23.4	18.2	28.1	32.4		
O=C(Nn1c(-c2cccc([N+](=O)[O-])c2)nc2c(-c3cccc(Cl)c3)n[nH]c2c1=O)c1ccccc1	93.8	78.2		89.8			
COc1cccc2c1C(=O)c1c(O)c3c(c(O)c1C2=O)C[C@@](O)(C(=O)CO)C[C@@H]3O[C@H]1C[C@H](N)[C@H](O)[C@H](C)O1 [DOXORUBICIN]	62.8			60.9		0.85	0.35
O=C(Nn1c(-c2cccc([N+](=O)[O-])c2)nc2c(-c3ccco3)n[nH]c2c1=O)c1cccnc1	1.66	19.2	-0.61	11.7	1.51		
COc1cccc(-c2nc3c(-c4ccc(Cl)cc4)n[nH]c3c(=O)n2NC(=O)c2ccccc2)c1	94.1	84.9	81.7	87.3	81.8	20.4	17.9
COc1cccc(-c2nc3c(-c4cccc(Cl)c4)n[nH]c3c(=O)n2NC(=O)c2ccccc2)c1	93.5	81.9		91			
O=C(Nn1c(-c2cccc([N+](=O)[O-])c2)nc2c(-c3ccco3)n[nH]c2c1=O)c1ccccc1	16.1	23	17.9	21.2	18.7		
O=C(Nn1c(-c2ccccc2)nc2c(-c3ccc(Cl)cc3)n[nH]c2c1=O)c1ccccc1	90.2			92		20.6	20.1
CCCc1nc2c(-c3ccc(Cl)cc3)n[nH]c2c(=O)n1NC(=O)Cc1ccccc1	89.7			91.4		15.2	16
CCCc1nc2c(-c3ccc(Cl)cc3)n[nH]c2c(=O)n1NC(=O)c1ccccc1	89.4			91.1		9.26	29.2
O=C(Nn1c(-c2cccc([N+](=O)[O-])c2)nc2c(-c3ccc(F)cc3)n[nH]c2c1=O)c1ccccc1	90.8	88.5	77.7	92	80.7		
O=C(Nn1c(-c2cccc([N+](=O)[O-])c2)nc2c(-c3ccc(Cl)cc3)n[nH]c2c1=O)c1cccnc1	31	16.3	30.2	15.1	19.7		
O=C(Nn1c(-c2cccc([N+](=O)[O-])c2)nc2c(-c3ccc(Cl)cc3)n[nH]c2c1=O)c1ccccc1	94.2	89	86.8	87.8	88.6	18.4	17.1
COc1cccc(Cc2nc3c(-c4ccc(Cl)cc4)n[nH]c3c(=O)n2NC(=O)c2ccccc2)c1	93.2			89.3		22.1	44.9
